In article PMC11847389 (BMC Chemistry, 2025):

Assays:
[1] = cited from earlier work
[2] = system: patients with covalent BTKi-pretreated CLL; settings: cited from earlier work
[3] = in vitro, independent of concentration; ref package insert of JAYPIRCA; cited from earlier work
mutant BTK C481T = settings: cited from earlier work
[4] = Stability of pirtobrutinib in rat plasma under different storage conditions; format: in vitro ADME; settings: for Stability RE %: n = 6
Outline: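 Blank rat plasma was spiked 1:10 with working solution to make QCs of 1, 25 and 400 ng/mL, six replicates each. These were held at room temperature 4 h, in the autosampler at 4 °C 24 h, through three freeze-thaw cycles, or at -80 °C 30 days. Samples then underwent cold-methanol protein precipitation with IS and UHPLC-MS/MS; RSD% and RE% were reported.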

[5] = system: CYP3A4, UGT1A8 and UGT1A9; settings: ref package insert of JAYPIRCA; cited from earlier work
CLL/SLL patients = settings: 323 patients; cited from earlier work
[6] = Pharmacokinetic study of pirtobrutinib in rats; format: in vivo, Sprague–Dawley rats
Outline: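 Six male Sprague–Dawley rats (8 weeks, 230 g ± 10 g), fasted 12 h, got a single intragastric 10 mg·kg-1 suspension in 0.5% CMC-Na. Ophthalmic-vein blood (200 µL, EDTA-K2) was drawn pre-dose and at 0.25–48 h; plasma was frozen at -80 °C. Plasma underwent cold-methanol protein precipitation with IS, then C18 UHPLC-MS/MS (0.5–500 ng/mL calibration). Parameters came from non-compartmental analysis.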

mutant BTK C481R = settings: cited from earlier work
mutant BTK C481S = settings: cited from earlier work
[7] = ref package insert of JAYPIRCA, cited from earlier work
[8] = male, Sprague-Dawley, rat, plasma, po, 10 mg/kg

COc1ccc(F)cc1C(=O)NCc1ccc(-c2nn([C@@H](C)C(F)(F)F)c(N)c2C(N)=O)cc1 [Pirtobrutinib]
permeability in vitro [1]: high
ORR versus venetoclax monotherapy [2]: significantly higher
human protein binding [3]: 96%
inhibition of autophosphorylation of Y223 (mutant BTK C481T): can inhibit
Stability RE % ([4]; 1.0 ng/mL, autosampler 4 ℃, 24 h after preparation): -6.9%
Stability RE % ([4]; 25 ng/mL, autosampler 4 ℃, 24 h after preparation): -9.4%
Stability RE % ([4]; 400 ng/mL, autosampler 4 ℃, 24 h after preparation): -11.7%
Stability RE% value, three QC samples ([4]; all four storage conditions, absolute (±) value): < 11.7%
Stability RE % ([4]; rat plasma, 1.0 ng/mL, -80 ℃, 30 days): -1.8%
Stability RE % ([4]; rat plasma, 1.0 ng/mL, room temperature, 4 h): 0%
Stability RE % ([4]; rat plasma, 1.0 ng/mL, three freeze-thaw): -3.7%
Stability RE % ([4]; rat plasma, 25 ng/mL, -80 ℃, 30 days): 9.4%
Stability RE % ([4]; rat plasma, 25 ng/mL, room temperature, 4 h): 1.7%
Stability RE % ([4]; rat plasma, 400 ng/mL, three freeze-thaw): 6.0%
Stability in plasma ([4]; several storage and handling conditions): stable
metabolism in vitro [5]: primarily metabolized by CYP3A4 and direct glucuronidation by UGT1A8 and UGT1A9
dose-limiting toxicities (CLL/SLL patients): no dose-limiting toxicities
patients discontinuing medication due to treatment-related AEs (CLL/SLL patients): 1%
plasma concentration at last sampling timepoint ([6]; 48 h after intragastric 10 mg·kg−1, LLOQ 0.5 ng/ml): below the LLOQ
concentration at 0.25 h ([6]; male, Sprague-Dawley, rat, plasma, oral, 10 mg·kg−1): 140 ng/mL
AUC(0-inf) [6, 8]: 2350 ± 582 ng·h/mL
AUC(0-t) [6, 8]: 2340 ± 578 ng·h/mL
Cmax [6, 8]: 344 ± 56.6 ng/mL
MRT inf [6, 8]: 5.15 ± 0.94 h
MRT last [6, 8]: 5.05 ± 0.923 h
Tmax [6, 8]: 1.08 ± 0.736 h
half-life [6, 8]: 2.95 ± 0.121 h
inhibition of autophosphorylation of Y223 (mutant BTK C481R): can inhibit
inhibition of autophosphorylation of Y223 (mutant BTK C481S): can inhibit
mean apparent clearance ([7]; (37.2%) printed as spread): 2.05 L/h
median time to reach peak plasma concentration (tmax) ([7]; range 0.833 to 4.15 h): approximately 2 h
effective half-life [7]: approximately 19 h
absolute bioavailability ([7]; single oral 200 mg dose, range 75.9–90.9%): 85.5%
